# Only a selection was taken, and hits are over-represented in it overall.
# XBP1 UPR activ = activators of adaptive XBP1 UPR arm, primary screen, cell-based, CHO-XBP1 luciferase reporter, luminescence, uHTS | IRE1-XBP1 UPR activation; percent of tunicamycin response, DMSO as zero | activation, % at 20 µM | 330,000 compounds, 0.33% hits | AID 463104, 2010;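 active = versus positive control, 20 µM dose yields 30% or more activation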;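 also: 100% = tunicamycin at 10 µg/mL and 0% = DMSO only wells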
#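 Material: CHO-XBP1 cells stably carrying IRE1-XBP1-driven luciferase reporter | Medium: F12 with 10% serum | Compound dosing: 20 µM single concentration, DMSO 1% | Incubation: Overnight seeding at 37 °C, 6 h compound treatment at 37 °C | Detection: Steady-Glo luminescence read | Read-out basis: % activation of reporter signal versus tunicamycin and DMSO controls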
# UPR CHOP act = activators of apoptotic CHOP UPR arm, primary screen, cell-based, CHO-CHOP luciferase reporter, luminescence, uHTS | activation, % at 10 µM | UPR activation; percent of tunicamycin response over DMSO baseline | 330,000 compounds, 0.34% hits;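 active = at 10 µM dose, activation of 40% or more, normalized to positive control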;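 also: 100% = tunicamycin at 10 µg/mL and 0% = DMSO alone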
#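 Evaluation: % reporter activation, DMSO baseline versus tunicamycin full activation; System: CHO-CHOP luciferase reporter cell line; Input: 500 cells/well; Incubation: 6 h compound treatment, 37 °C; Measured by: Steady-Glo luciferase luminescence; Dosing: one dose, 10 µM in 0.5% DMSO; Buffer or medium: F12 medium, 10% FBS; Benchmarks: positive tunicamycin 10 µg/mL, negative DMSO alone.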
# CTSL1 counter = Fasciola hepatica cathepsin L1 inhibitors, primary screen, counter-screen for PFM18AAP inhibitor project, biochemical, QFRET, fluorogenic peptide substrate; recombinant F. hepatica cathepsin L1, Z-Leu-Arg-MCA fluorescence; inhibition, % at 5.96 µM; 300,000 compounds, 0.49% hits; AID 1906, 2009;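 active = inhibition above the mean of all tested compounds plus 3 SD, set per screening campaign, cut at about 17% in these data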;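 also: 0% = plate median of test compound wells and 100% = 1 µM Z-Phe-Ala-diazomethylketone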
# UCH37 DUB inh = inhibitors of human UCH37 deubiquitinase, primary screen, biochemical, Ub-AMC cleavage, fluorescence | Ubiquitin carboxyl-terminal hydrolase isozyme L5 (Homo sapiens), Q9Y5K5 | purified proteasome/UCH37 | inhibition, % (test concentration not listed) | 330,000 compounds, 0.33% hits;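 active = mean inhibition over replicate wells above about 20%, limit read from the data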;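 also: 0% = compound-free wells with enzyme and 100% = wells lacking proteasome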
# Target sequence (Q9Y5K5 whole entry, looked up): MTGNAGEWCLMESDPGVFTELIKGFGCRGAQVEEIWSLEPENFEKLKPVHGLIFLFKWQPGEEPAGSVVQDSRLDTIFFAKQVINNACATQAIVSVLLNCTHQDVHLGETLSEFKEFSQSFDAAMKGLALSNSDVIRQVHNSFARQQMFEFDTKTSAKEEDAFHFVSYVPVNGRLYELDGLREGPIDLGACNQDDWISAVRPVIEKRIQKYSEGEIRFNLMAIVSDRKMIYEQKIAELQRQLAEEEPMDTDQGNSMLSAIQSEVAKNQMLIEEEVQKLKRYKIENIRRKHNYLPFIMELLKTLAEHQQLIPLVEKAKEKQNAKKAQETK
#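 assay system = human UCH37 enzyme supplied as purified proteasome complex | amount = proteasome at 0.15 nM in the dispensed enzyme solution | schedule = 30 min compound-proteasome preincubation then 25 min substrate reaction, room temperature | measured by = fluorescence, ex 355 nm, em 460 nm | benchmarks = no-proteasome wells (full inhibition) and compound-free wells (no inhibition)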
# CHOP inhibitor = inhibitors of CHOP promoter induction, primary screen, cell-based, unfolded protein response, luciferase reporter; CHO-K1 CHOP-promoter luciferase, tunicamycin-induced, 15-18 h; inhibition, % at 10 µM; 220,000 compounds, 3.8% hits;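 active = compounds that reduced the stress-induced luciferase reporter signal by more than about 70% of percent inhibition, limit read from the data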;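 also: 0% = tunicamycin plus vehicle and 100% = wells without tunicamycin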
# CHOP inh conf = retest of CHOP induction inhibitors, confirmation, cell-based; shares compounds with CHOP inhibitor; CHO-CHOP promoter luciferase reporter, tunicamycin-induced, luminescence; inhibition, % at 10 µM; 2,100 compounds, 45% hits;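 active = mean of three repeat readings of reporter signal inhibition above a set limit, cut at about 70% in these data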;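 also: 0% = tunicamycin plus vehicle and 100% = wells lacking tunicamycin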
# Active calls of the source: *; · = no result shown.
SMILES,XBP1 UPR activ,UPR CHOP act,CTSL1 counter,UCH37 DUB inh,CHOP inhibitor,CHOP inh conf
CCOC(=O)c1ccc(NC(=O)c2n[nH]c(=O)c3ccccc23)cc1,-1,4,1,-10,14,·
Cc1ccc2c(c1)C(c1ccncc1)=NNC(c1ccc(F)cc1)=N2,0,2,0,3,2,·
Cc1nn(-c2ccccc2Cl)c(Cl)c1/C=N/Nc1nc2ccccc2s1,-3,-6,1,·,97*,98*
O=C(NN=Cc1cccnc1)c1cccc(F)c1,·,·,·,0,·,·
Clc1ccc(C2=Nn3c(nnc3-c3n[nH]c4c3CCC4)SC2)cc1,15,-3,-4,5,·,·
COc1ccc(NC(=S)N2CCC(c3ccc(C)cc3)C2)cc1 (stereo unspecified),-4,3,1,3,·,·
CN1C(=O)NC(c2ccccc2)C2=C1CN(c1ccc3ccccc3c1)C2=O (stereo unspecified),-4,-1,4,-43,96*,15
N#CC(=NNc1cccc([N+](=O)[O-])c1)C(=O)c1ccc(Br)cc1,·,·,·,10,·,·
O=C(N/N=C/C=C\c1ccccc1[N+](=O)[O-])c1cc(-c2ccc3ccccc3c2)n[nH]1,·,·,·,·,106*,-34
O=C(CC=NOCc1c(Cl)cccc1Cl)c1ccccc1,·,·,·,7,·,·
Cc1ccc2nc(/C(C#N)=C/c3ccc(-c4cccc([N+](=O)[O-])c4)o3)[nH]c2c1,·,·,2,10,108*,52
CC1CCCCC1n1c(=S)[nH]c2ccccc2c1=O (stereo unspecified),12,-2,2,0,103*,11
C#CCn1c(=NC(=O)c2cccs2)sc2cccc(OCC)c21,12,2,0,-4,12,·
CC(=NNS(=O)(=O)c1ccc(C)cc1)c1ccc(Br)s1,·,·,·,3,·,·
CCN(CC)CCOc1ccc(/C(=C(/Cl)c2ccccc2)c2ccccc2)cc1,0,2,-1,-1,99*,7
CC(C)(C)c1cc(C(c2cccnc2)N2CCN(CCO)CC2)cc(C(C)(C)C)c1O (stereo unspecified),-9,-9,0,4,110*,-60
CCOC(=O)N1CCC(n2c(=S)[nH]c3cc(OCC)c(OCC)cc3c2=O)CC1,24,16,2,7,101*,98*
COc1ccc(C(=O)Nc2cc(OC)ccc2OC)cc1,0,2,-1,-6,-3,·
Nc1nonc1C(=O)NCCN=Cc1cc(Cc2ccccc2)cc(Br)c1O,0,0,1,3,104*,12
CC(CC=NNC(=O)COc1cc(Cl)ccc1Cl)c1ccccc1 (stereo unspecified),·,·,·,2,·,·
O=C1Nc2ccc(Br)cc2/C1=C/C(=O)c1ccc2c(c1)OCO2,25,19,-3,3,107*,-37
CC(=NN=C(N)SC1CC(=O)N(c2ccc(Br)cc2)C1=O)c1cccs1 (stereo unspecified),·,·,·,7,·,·
NC(=O)CC(NC(=O)Cc1ccc(Br)cc1)c1ccc(NCc2cc(F)ccc2F)c([N+](=O)[O-])c1 (stereo unspecified),0,-2,0,2,97*,7
NC(=S)N/N=C/c1ccc(-c2ccccc2)o1,0,3,13,·,38,·
COc1ccccc1NC(=O)c1c(Nc2ccccc2C)sc(C(=O)Nc2cccc(Cl)c2)c1N,-1,23,3,2,100*,131*
SMILES,XBP1 UPR activ,UPR CHOP act,CTSL1 counter,UCH37 DUB inh,CHOP inhibitor,CHOP inh conf
CCOC(=O)c1cc(-c2ccc(N)cc2)sc1N,5,5,3,2,36,·
CC1CCCC(C)N1N=Cc1cccc(Br)c1 (stereo unspecified),·,·,·,4,·,·
Cc1csc(NC(=O)CSc2nnc3c4ccccc4nc(C(C)(C)C)n23)n1,-3,0,-2,4,105*,125*
CCN(CC)C(=NS(=O)(=O)c1ccc(C)cc1)c1ccccc1,·,·,·,3,·,·
C=CS(=O)(=O)c1ccc(Oc2ccc(S(=O)(=O)C=C)cc2)cc1,-6,-7,2,4,·,120*
Nc1nc(-c2ccccc2)c(-c2ccccc2)s1,1,1,6,2,16,·
COc1ccc(C=NNC(=O)C(C)n2nnc3ccccc32)cc1OC (stereo unspecified),·,·,·,5,·,·
Cc1sc2nc(CSc3ccccc3)nc(N3CCC(C(N)=O)CC3)c2c1C,14,1,4,3,19,·
CCn1c(O)c(/C=C2\C=NN=C2c2ccccc2)sc1=S,-1,1,-2,2,98*,14
Cc1[nH]n(-c2ccccc2)c(=O)c1N=Nc1ccccc1O,-1,3,·,8,105*,19
O=C1c2ccccc2C(=O)C1c1nccc2ccccc12,-12,-8,-1,0,106*,104*
O=C(Nc1ccc(F)cc1)c1ccccc1Oc1ccc(C(F)(F)F)cc1[N+](=O)[O-],-3,0,1,3,106*,12
Cc1occc1C(=O)Nc1nnc(C(F)(F)F)s1,1,2,-4,2,0,·
Cc1ccc(C)c(NC(=S)NC(NC(=O)/C=C/c2ccccc2)C(Cl)(Cl)Cl)c1 (stereo unspecified),14,24,-2,1,107*,92*
CC(=NNS(=O)(=O)c1ccc(C)cc1)c1ccc(C)o1,·,·,·,-1,·,·
CC(=NNC(=O)c1cc2c(s1)CCC(C)C2)c1cccnc1 (stereo unspecified),·,·,·,2,·,·
Cc1ccccc1C(=O)Nc1ccc(C(=O)NN=Cc2ccncc2)cc1,·,·,·,0,·,·
Cn1c2ccccc2c(=O)c2c(=O)n(C3CCCCC3)c(-c3cccs3)nc21,17,-1,5,4,97*,42
N#Cc1c(N)nc(SCC(=O)C23CC4CC(CC(C4)C2)C3)c(C#N)c1-c1ccc(Cl)cc1,0,1,-1,-34,101*,83*
N#Cc1cccc(C(c2nnnn2C2CCCC2)N2CCCCCC2)c1 (stereo unspecified),-3,1,1,-1,25,·
COC(=O)C=c1sc(=C(C#N)C(=O)N2CCOCC2)n(-c2ccccc2)c1=O,·,·,·,4,·,·
CCCCCCn1c(SCCC)nc2c1c(=O)[nH]c(=O)n2C,8,1,2,4,99*,81*
CC(C)(C)c1cc(-c2csc(Nc3ccccc3)[n+]2Cc2ccc(C(=O)O)cc2)cc(C(C)(C)C)c1O,11,0,2,9,106*,121*

# Assay outcomes from PubChem BioAssay.
